# Measured values: ChEMBL document CHEMBL1153408, “Molecular modeling studies and in vitro bioactivity evaluation of a set of novel 5-nitro-heterocyclic derivatives as anti-T. cruzi agents” (2009)
# Legend:
# Format in all cases: functional
# Trypanosoma cruzi [1] = test: Antitrypanosomal activity against Trypanosoma cruzi Y epimastigotes assessed as parasite growth at 20 ug/ml after 24 hrs
# In short: (§1)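 Y strain epimastigotes grown in LIT medium (pH 7.2, 10% FBS, 2% hemoglobin). Compounds dissolved in DMSO and diluted into LIT. Parasites added at an initial 10^6/mL and incubated at 28 °C for 24 h. Cells counted in a Neubauer chamber at 0 h and 24 h, in triplicate. Growth % = (L24 − L0) × 100/L0.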
# Trypanosoma cruzi [2] = test: Antitrypanosomal activity against Trypanosoma cruzi Y epimastigotes assessed as parasite growth at 10 ug/ml after 24 hrs; in short: as §1
# Trypanosoma cruzi [3] = test: Antitrypanosomal activity against Trypanosoma cruzi Y epimastigotes assessed as parasite growth at 1 ug/ml after 24 hrs; in short: as §1
Structure (SMILES),Parasite growth over 24 h (Trypanosoma cruzi [1]),Activity (Trypanosoma cruzi [2]),Parasite growth (Trypanosoma cruzi [3])
O=C(N/N=C/c1ccc([N+](=O)[O-])s1)c1ccccc1,0%,57.3%,13%
O=C(N/N=C/c1ccc([N+](=O)[O-])s1)c1ccc(Cl)cc1,0%,0%,4%
COc1ccc(C(=O)N/N=C/c2ccc([N+](=O)[O-])s2)cc1,0%,0%,100%
O=C(N/N=C/c1ccc([N+](=O)[O-])o1)c1ccccc1,0%,0%,0%
NS(=O)(=O)c1ccc(C(=O)N/N=C/c2ccc([N+](=O)[O-])s2)cc1,19%,18.2%,16%
O=C(N/N=C/c1ccc([N+](=O)[O-])o1)c1ccc(Cl)cc1,0%,0%,0%
O=C(N/N=C/c1ccc([N+](=O)[O-])s1)c1ccc(C(F)(F)F)cc1,0%,0%,28.4%
O=C(N/N=C/c1ccc([N+](=O)[O-])s1)c1ccc(O)cc1,–,56.6%,–
CN(C)c1ccc(C(=O)N/N=C/c2ccc([N+](=O)[O-])s2)cc1,0%,43.6%,10%
N#Cc1ccc(C(=O)N/N=C/c2ccc([N+](=O)[O-])s2)cc1,–,0%,–
O=C(Cn1ccnc1[N+](=O)[O-])NCc1ccccc1 [BENZNIDAZOLE],3%,30%,–
